Tested on: not listed separately
Experiment: Ratio of TICD50 to that of IC50 of Rauscher-Murine leukemia virus (R-MuLv)
Assay type: functional
Parameters: reference not given here
Conditions: not given
Compound `[N-]=[N+]=N[C@H]1C[C@H](n2cc(Br)c(=O)[nH]c2=O)O[C@@H]1CO` has a Ratio of 1309. Work on `[N-]=[N+]=N[C@H]1C[C@H](n2cc(I)c(=O)[nH]c2=O)O[C@@H]1CO` yielded a Ratio of 1257. Compound `CC1=CN([C@H]2C[C@H](N=[N+]=[N-])[C@@H](CO)O2)C(N)NC1=O` (stereo partly specified) has a Ratio of 3. With `[N-]=[N+]=N[C@H]1C[C@H]2O[C@@H]1COC1NC(=O)C(Br)=CN12` (stereo partly specified) the Ratio was 20. With `CC1=CN2C(NC1=O)OC[C@H]1O[C@@H]2C[C@@H]1N=[N+]=[N-]` (stereo partly specified) the Ratio was 1481. Compound `[N-]=[N+]=N[C@H]1C[C@H]2O[C@@H]1COC1NC(=O)C(I)=CN12` (stereo partly specified) has a Ratio of 16. Work on `CC1=CN2C(NC1=O)OC[C@@H]1CC[C@H]2O1` (stereo partly specified) yielded a Ratio of 1. Work on `Cc1cn([C@H]2CC[C@@H](CO)O2)c(=O)[nH]c1=O` yielded a Ratio of 1. `[N-]=[N+]=N[C@H]1C[C@H](n2ccc(=O)[nH]c2=O)O[C@@H]1CO` [NAVURIDINE] gave a Ratio of 3. `Cc1cn([C@H]2C[C@H](N=[N+]=[N-])[C@@H](CO)O2)c(=O)[nH]c1=O` [ZIDOVUDINE] gave a Ratio of 17391.

Tested on: not listed separately
Experiment: Metabolic stability (Half life)of the compound at pH-2.0 was evaluated
Assay type: ADME
Conditions: read-out: T1/2 h/
Procedure, shortened: (§1)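 Chemical (non-enzymatic) stability. Each compound at 2 mg/mL was incubated in 0.01 N HCl (pH 2.0) at 37 °C. Aliquots taken at various times were run on reverse-phase C-18 HPLC with a linear 0–30% CH3CN gradient into 0.01 M ammonium acetate (pH 5.5) over 30 min, with UV detection at 254 nm. Remaining anhydro compound, released parent nucleoside and pyrimidine base were quantified, and the half-life was derived.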
In the case of `[N-]=[N+]=N[C@H]1C[C@H]2O[C@@H]1COC1NC(=O)C=CN12` (stereo partly specified), the half-life is reported as 0.188 h.

Tested on: Rauscher murine leukemia virus
Experiment: Cytotoxic concentration of compound required to inhibit 50% of host cell replication of Rauscher-Murine leukemia virus
Assay type: functional
Conditions: not given
`CC1=CN2C(NC1=O)OC[C@@H]1CC[C@H]2O1` (stereo partly specified) showed a TCID50 greater than 480 µM.

Tested on: not listed separately
Experiment: Ratio of TICD50 to that of IC50 of human immunodeficiency virus (HIV-1)
Assay type: functional
Parameters: reference not given here
Conditions: not given
With `[N-]=[N+]=N[C@H]1C[C@H](n2cc(Br)c(=O)[nH]c2=O)O[C@@H]1CO` the Ratio was 15. `[N-]=[N+]=N[C@H]1C[C@H](n2cc(I)c(=O)[nH]c2=O)O[C@@H]1CO` showed a Ratio of 12. Work on `CC1=CN([C@H]2C[C@H](N=[N+]=[N-])[C@@H](CO)O2)C(N)NC1=O` (stereo partly specified) yielded a Ratio of 39. In the case of `[N-]=[N+]=N[C@H]1C[C@H]2O[C@@H]1COC1NC(=O)C(Br)=CN12` (stereo partly specified), the Ratio is reported as 6. `[N-]=[N+]=N[C@H]1C[C@H]2O[C@@H]1COC1NC(=O)C=CN12` (stereo partly specified) showed a Ratio of 20. In the case of `CC1=CN2C(NC1=O)OC[C@H]1O[C@@H]2C[C@@H]1N=[N+]=[N-]` (stereo partly specified), the Ratio is reported as 179. `[N-]=[N+]=N[C@H]1C[C@H]2O[C@@H]1COC1NC(=O)C(I)=CN12` (stereo partly specified) gave a Ratio of 7. Work on `CC1=CN2C(NC1=O)OC[C@@H]1CC[C@H]2O1` (stereo partly specified) yielded a Ratio of 7. In the case of `Cc1cn([C@H]2CC[C@@H](CO)O2)c(=O)[nH]c1=O`, the Ratio is reported as 631. For `[N-]=[N+]=N[C@H]1C[C@H](n2ccc(=O)[nH]c2=O)O[C@@H]1CO` [NAVURIDINE], the Ratio was 60. `Cc1cn([C@H]2C[C@H](N=[N+]=[N-])[C@@H](CO)O2)c(=O)[nH]c1=O` [ZIDOVUDINE] gave a Ratio of 290.

Tested on: not listed separately
Experiment: Metabolic stability (Half life) at pH-2.0 was evaluated
Assay type: ADME
Conditions: not given
Procedure, shortened: as §1
Compound `CC1=CN([C@H]2C[C@H](N=[N+]=[N-])[C@@H](CO)O2)C(N)NC1=O` (stereo partly specified) has a half-life of 2.33 h. Compound `[N-]=[N+]=N[C@H]1C[C@H]2O[C@@H]1COC1NC(=O)C(Br)=CN12` (stereo partly specified) has a half-life of 0.238 h. Compound `CC1=CN2C(NC1=O)OC[C@@H]1CC[C@H]2O1` (stereo partly specified) has a half-life of 0.00381 h.

Same assay, conditions: read-out: T1/2 h/
Compound `CC1=CN2C(NC1=O)OC[C@H]1O[C@@H]2C[C@@H]1N=[N+]=[N-]` (stereo partly specified) has a half-life of 0.492 h.

Tested on: not listed separately
Experiment: Metabolic stability (Half life)of the compound at pH-7.4 was evaluated
Assay type: ADME
Conditions: not given
Procedure, shortened: (§2)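 Compound at 2 mg/mL held at 37 °C in phosphate-buffered saline, pH 7.4, with no enzymes present. At various times, aliquots were analysed by reverse-phase C-18 HPLC with a linear 0–30% CH3CN gradient into 0.01 M ammonium acetate (pH 5.5) over 30 min, monitored by UV at 254 nm. Intact anhydro compound, generated parent nucleoside and pyrimidine base were measured, and the half-life was derived.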
Compound `CC1=CN([C@H]2C[C@H](N=[N+]=[N-])[C@@H](CO)O2)C(N)NC1=O` (stereo partly specified) has a half-life greater than 168 h. With `CC1=CN2C(NC1=O)OC[C@@H]1CC[C@H]2O1` (stereo partly specified) the half-life was 84.3 h.

Tested on: Rauscher murine leukemia virus
Experiment: Concentration of compound required to inhibit 50% of viral replication of Rauscher-Murine leukemia virus
Assay type: functional, organism-based
Conditions: not given
`[N-]=[N+]=N[C@H]1C[C@H](n2cc(Br)c(=O)[nH]c2=O)O[C@@H]1CO` gave an IC50 of 0.23 µM. Work on `[N-]=[N+]=N[C@H]1C[C@H](n2cc(I)c(=O)[nH]c2=O)O[C@@H]1CO` yielded an IC50 of 0.21 µM. Work on `CC1=CN([C@H]2C[C@H](N=[N+]=[N-])[C@@H](CO)O2)C(N)NC1=O` (stereo partly specified) yielded an IC50 of 114 µM. For `[N-]=[N+]=N[C@H]1C[C@H]2O[C@@H]1COC1NC(=O)C(Br)=CN12` (stereo partly specified), the IC50 was 16.1 µM. `CC1=CN2C(NC1=O)OC[C@H]1O[C@@H]2C[C@@H]1N=[N+]=[N-]` (stereo partly specified) showed an IC50 of 0.27 µM. With `[N-]=[N+]=N[C@H]1C[C@H]2O[C@@H]1COC1NC(=O)C(I)=CN12` (stereo partly specified) the IC50 was 17.7 µM. With `CC1=CN2C(NC1=O)OC[C@@H]1CC[C@H]2O1` (stereo partly specified) the IC50 was greater than 480 µM. With `Cc1cn([C@H]2CC[C@@H](CO)O2)c(=O)[nH]c1=O` the IC50 was greater than 442 µM. `[N-]=[N+]=N[C@H]1C[C@H](n2ccc(=O)[nH]c2=O)O[C@@H]1CO` [NAVURIDINE] gave an IC50 of 138 µM. `Cc1cn([C@H]2C[C@H](N=[N+]=[N-])[C@@H](CO)O2)c(=O)[nH]c1=O` [ZIDOVUDINE] showed an IC50 of 0.023 µM.

Tested on: CCRF-CEM
Experiment: Concentration of compound required to inhibit 50% of host cell replication of human immunodeficiency virus in CEM-F cells
Assay type: functional
Conditions: not given
For `[N-]=[N+]=N[C@H]1C[C@H](n2cc(Br)c(=O)[nH]c2=O)O[C@@H]1CO`, the “CC50 (50% host cell growth inhibition)” value was 127 µM. In the case of `[N-]=[N+]=N[C@H]1C[C@H](n2cc(I)c(=O)[nH]c2=O)O[C@@H]1CO`, the “CC50 (50% host cell growth inhibition)” value is reported as 153 µM. In the case of `CC1=CN([C@H]2C[C@H](N=[N+]=[N-])[C@@H](CO)O2)C(N)NC1=O` (stereo partly specified), the “CC50 (50% host cell growth inhibition)” value is reported as 470 µM. For `[N-]=[N+]=N[C@H]1C[C@H]2O[C@@H]1COC1NC(=O)C(Br)=CN12` (stereo partly specified), the “CC50 (50% host cell growth inhibition)” value was 168 µM. For `[N-]=[N+]=N[C@H]1C[C@H]2O[C@@H]1COC1NC(=O)C=CN12` (stereo partly specified), the “CC50 (50% host cell growth inhibition)” value was greater than 100 µM. In the case of `CC1=CN2C(NC1=O)OC[C@H]1O[C@@H]2C[C@@H]1N=[N+]=[N-]` (stereo partly specified), the “CC50 (50% host cell growth inhibition)” value is reported as greater than 100 µM. For `[N-]=[N+]=N[C@H]1C[C@H]2O[C@@H]1COC1NC(=O)C(I)=CN12` (stereo partly specified), the “CC50 (50% host cell growth inhibition)” value was 194 µM. In the case of `CC1=CN2C(NC1=O)OC[C@@H]1CC[C@H]2O1` (stereo partly specified), the “CC50 (50% host cell growth inhibition)” value is reported as 346 µM. In the case of `[N-]=[N+]=N[C@H]1C[C@H](n2ccc(=O)[nH]c2=O)O[C@@H]1CO` [NAVURIDINE], the TCID50 is reported as 166 µM.

Tested on: not listed separately
Experiment: Metabolic stability (Half life) at pH-7.4 was evaluated
Assay type: ADME
Conditions: not given
Procedure, shortened: as §2
`[N-]=[N+]=N[C@H]1C[C@H]2O[C@@H]1COC1NC(=O)C(Br)=CN12` (stereo partly specified) showed a half-life of 60.5 h. `[N-]=[N+]=N[C@H]1C[C@H]2O[C@@H]1COC1NC(=O)C=CN12` (stereo partly specified) showed a half-life of 120 h. `CC1=CN2C(NC1=O)OC[C@H]1O[C@@H]2C[C@@H]1N=[N+]=[N-]` (stereo partly specified) gave a half-life greater than 75 h.

Tested on: Rauscher murine leukemia virus
Experiment: Concentration of compound required to inhibit 50% of host cell replication of Rauscher-Murine leukemia virus
Assay type: functional
Conditions: not given
In the case of `[N-]=[N+]=N[C@H]1C[C@H](n2cc(Br)c(=O)[nH]c2=O)O[C@@H]1CO`, the TCID50 is reported as greater than 301 µM. For `[N-]=[N+]=N[C@H]1C[C@H](n2cc(I)c(=O)[nH]c2=O)O[C@@H]1CO`, the TCID50 was greater than 264 µM. `CC1=CN([C@H]2C[C@H](N=[N+]=[N-])[C@@H](CO)O2)C(N)NC1=O` (stereo partly specified) showed a TCID50 greater than 376 µM. `[N-]=[N+]=N[C@H]1C[C@H]2O[C@@H]1COC1NC(=O)C(Br)=CN12` (stereo partly specified) gave a TCID50 greater than 319 µM. With `CC1=CN2C(NC1=O)OC[C@H]1O[C@@H]2C[C@@H]1N=[N+]=[N-]` (stereo partly specified) the TCID50 was greater than 400 µM. With `[N-]=[N+]=N[C@H]1C[C@H]2O[C@@H]1COC1NC(=O)C(I)=CN12` (stereo partly specified) the TCID50 was greater than 277 µM. Compound `Cc1cn([C@H]2CC[C@@H](CO)O2)c(=O)[nH]c1=O` has a TCID50 greater than 442 µM. In the case of `[N-]=[N+]=N[C@H]1C[C@H](n2ccc(=O)[nH]c2=O)O[C@@H]1CO` [NAVURIDINE], the TCID50 is reported as greater than 395 µM. With `Cc1cn([C@H]2C[C@H](N=[N+]=[N-])[C@@H](CO)O2)c(=O)[nH]c1=O` [ZIDOVUDINE] the TCID50 was greater than 400 µM.

Tested on: CCRF-CEM
Experiment: Concentration of compound required to inhibit 50% of viral replication of human immunodeficiency virus in CEM-F cells
Assay type: functional, cell-based
Conditions: not given
`[N-]=[N+]=N[C@H]1C[C@H](n2cc(Br)c(=O)[nH]c2=O)O[C@@H]1CO` showed an IC50 of 8.73 µM. In the case of `[N-]=[N+]=N[C@H]1C[C@H](n2cc(I)c(=O)[nH]c2=O)O[C@@H]1CO`, the IC50 is reported as 12.6 µM. In the case of `CC1=CN([C@H]2C[C@H](N=[N+]=[N-])[C@@H](CO)O2)C(N)NC1=O` (stereo partly specified), the IC50 is reported as 12 µM. Work on `[N-]=[N+]=N[C@H]1C[C@H]2O[C@@H]1COC1NC(=O)C(Br)=CN12` (stereo partly specified) yielded an IC50 of 28 µM. `[N-]=[N+]=N[C@H]1C[C@H]2O[C@@H]1COC1NC(=O)C=CN12` (stereo partly specified) showed an IC50 of 4.95 µM. Work on `CC1=CN2C(NC1=O)OC[C@H]1O[C@@H]2C[C@@H]1N=[N+]=[N-]` (stereo partly specified) yielded an IC50 of 0.56 µM. Work on `[N-]=[N+]=N[C@H]1C[C@H]2O[C@@H]1COC1NC(=O)C(I)=CN12` (stereo partly specified) yielded an IC50 of 27.1 µM. In the case of `CC1=CN2C(NC1=O)OC[C@@H]1CC[C@H]2O1` (stereo partly specified), the IC50 is reported as 48 µM. In the case of `Cc1cn([C@H]2CC[C@@H](CO)O2)c(=O)[nH]c1=O`, the IC50 is reported as 0.38 µM. `[N-]=[N+]=N[C@H]1C[C@H](n2ccc(=O)[nH]c2=O)O[C@@H]1CO` [NAVURIDINE] gave an IC50 of 2.76 µM. Compound `Cc1cn([C@H]2C[C@H](N=[N+]=[N-])[C@@H](CO)O2)c(=O)[nH]c1=O` [ZIDOVUDINE] has an IC50 of 0.1 µM.
